Active and inactive are the calls of the source. The rule behind the calls is not given here.
How the values were obtained:
Trypanosoma brucei [1] = experiment: Effect on morphological changes in Trypanosoma brucei bloodstream form assessed as dilation of mitochondrion membrane at 3 mM after 24 hrs by transmission electron microscopy; assay type: functional, organism-based
How it was run: (§1)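 Parasites exposed 24 h to 3 mM DHA. 10⁸ cells fixed 1 h at 4°C in 2% glutaraldehyde in 0.2 M sodium cacodylate with 0.12 M sucrose, held overnight in buffer, postfixed in 1.5% osmium tetroxide and stained with 0.5% uranyl acetate. Dehydrated in ethanol, cleared in propylene oxide, embedded in Agar 100. Sections stained with 5% uranyl acetate and 0.4% lead citrate for TEM. Rapamycin (5 μM) served as the autophagy positive control.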

Trypanosoma brucei [2] = experiment: Effect on cell cycle of Trypanosoma brucei bloodstream form assessed as induction of necrosis at 5 uM after 24 hrs using propidium iodide staining by FACS analysis; assay type: functional
Trypanosoma brucei [3] = experiment: Effect on cell cycle of Trypanosoma brucei bloodstream form assessed as DNA content at 4 mM after 24 hrs using propidium iodide staining by FACS analysis; assay type: functional
How it was run: (§2)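 T. brucei bloodstream forms (MITat 1.2, strain EATRO 427), axenic culture at 37°C, 5% CO₂. Treated 24 h. At least 5 × 10⁵ cells washed in PBS, lysed hypotonically 30 min at room temperature in 10 mM phosphate buffer pH 7.4 with 6 μM digitonin. Nuclei stained with propidium iodide (10 μg/ml final) and analysed by flow cytometry for G₁/S/G₂ distribution and degraded DNA.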

Trypanosoma brucei [4] = experiment: Effect on morphological changes in Trypanosoma brucei bloodstream form assessed as increase in cell size at 5 mM after 20 hrs by scanning electron microscopy; assay type: functional, organism-based
How it was run: (§3)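 Cells grown 20 h with 5 mM DHA. Fixed and stained as for TEM (glutaraldehyde, osmium tetroxide, uranyl acetate), then dehydrated through 50, 75, 95 and 100% ethanol. Critical-point dried and gold-palladium sputter-coated for scanning electron microscopy.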

Trypanosoma brucei [5] = experiment: Trypanocidal activity against Trypanosoma brucei bloodstream form at 5 mM up to 24 hrs by spectrophotometry; assay type: functional
How it was run: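 Proliferation measured in complete medium (33 mM glucose, 15% serum) with a range of DHA concentrations. Cell density followed over 24 h. Triplicate, SD.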

Trypanosoma brucei [6] = experiment: Induction of apoptosis-like programmed cell death in Trypanosoma brucei bloodstream form assessed as increase in intracellular reactive oxygen species production at 1 mM after 24 hrs by FACS analysis; assay type: functional
How it was run: (§4)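 Bloodstream-form T. brucei MITat 1.2 (VSG 221, strain EATRO 427) were grown axenically at 37°C, 5% CO₂ and exposed to DHA for 24 h. Control and treated cells were then loaded with 10 μM dichlorofluorescein diacetate for 1 h at 37°C. Intracellular fluorescence intensity was read by flow cytometry.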

Trypanosoma brucei [7] = experiment: Induction of apoptosis-like programmed cell death in Trypanosoma brucei bloodstream form assessed as increase in intracellular reactive oxygen species production at 4 mM after 24 hrs by FACS analysis; assay type: functional; how it was run: as §4
Trypanosoma brucei [8] = experiment: Induction of programmed cell death in Trypanosoma brucei bloodstream form assessed as death of total cell population at > 4 mM up to 24 hrs using propidium iodide staining by FACS analysis
Trypanosoma brucei [9] = experiment: Effect on morphological changes in Trypanosoma brucei bloodstream form assessed as dilation of mitochondrial membrane at 3 mM after 24 hrs by transmission electron microscopy; assay type: functional, organism-based; how it was run: as §1
Trypanosoma brucei [10] = experiment: Induction of apoptosis-like programmed cell death in Trypanosoma brucei bloodstream form assessed as increase in intracellular reactive oxygen species production at 2 mM after 24 hrs by FACS analysis; assay type: functional; how it was run: as §4
Trypanosoma brucei [11] = experiment: Trypanocidal activity against Trypanosoma brucei bloodstream form assessed as cell death at 1 mM by spectrophotometry in presence of 1 mM glucose; assay type: functional, organism-based
Trypanosoma brucei [12] = experiment: Induction of apoptosis-like programmed cell death in Trypanosoma brucei bloodstream form assessed as loss of mitochondrial-membrane potential at 4 mM after 24 hrs by TMRE staining; assay type: functional
How it was run: (§5)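 T. brucei MITat 1.2 (EATRO 427) bloodstream forms were grown axenically at 37°C, 5% CO₂ and exposed to DHA for 24 h. Cells at 10⁶/ml were stained with 25 nM TMRE in culture medium for 30 min at 37°C and read at once by flow cytometry. Depolarization control: valinomycin 100 nM. Lower fluorescence signifies lost membrane potential.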

Trypanosoma brucei [13] = experiment: Cell cycle arrest in Trypanosoma brucei bloodstream form assessed as accumulation at G2 phase at 2 mM after 24 hrs using propidium iodide staining by FACS analysis; assay type: functional; how it was run: as §2
Trypanosoma brucei [14] = experiment: Effect on morphological changes in Trypanosoma brucei bloodstream form assessed as increase in cisternal and vesicular structures within cytosol at 3 mM after 24 hrs by transmission electron microscopy; assay type: functional, organism-based; how it was run: as §1
Trypanosoma brucei [15] = experiment: Effect on cell cycle of Trypanosoma brucei bloodstream form assessed as induction of necrosis at 1 mM after 24 hrs using propidium iodide staining by FACS analysis; assay type: functional
How it was run: (§6)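 Bloodstream forms exposed 24 h at 37°C, 5% CO₂. Cells at 2 × 10⁶/ml incubated 10 min with propidium iodide (5 μg/ml), and uptake read by flow cytometry as a measure of membrane integrity. Digitonin (6 μM) served as the necrosis positive control.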

Trypanosoma brucei [16] = experiment: Effect on morphological changes in Trypanosoma brucei bloodstream form assessed as disorder of mitochondrion structure at 3 mM after 24 hrs by transmission electron microscopy; assay type: functional, organism-based; how it was run: as §1
Trypanosoma brucei [17] = experiment: Effect on cell cycle of Trypanosoma brucei bloodstream form assessed as induction of necrosis at 2 mM after 24 hrs using propidium iodide staining by FACS analysis; assay type: functional; how it was run: as §6
Trypanosoma brucei [18] = experiment: Trypanocidal activity against Trypanosoma brucei bloodstream form at < 1 mM; assay type: functional, organism-based
Trypanosoma brucei [19] = experiment: Effect on cell cycle of Trypanosoma brucei bloodstream form assessed as increase in cells with two nuclei and one kinetoplast at 1 to 3 mM using DAPI staining by phase-contrast microscopy; assay type: functional, organism-based
How it was run: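 Bloodstream forms (MITat 1.2, EATRO 427) grown 24 h with or without DHA. Aliquots washed twice in PBS, resuspended, placed on slides and fixed with methanol. Stained 5 min with DAPI (0.1 μg/ml final), then washed. Phase-contrast and fluorescence images scored for nucleus/kinetoplast numbers (1N1K, 1N2K, 2N2K, 2N1K, abnormal). n = 4, Student's t test, SD.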

Trypanosoma brucei [20] = experiment: Trypanocidal activity against Trypanosoma brucei bloodstream form at > 1 mM; assay type: functional, organism-based
Trypanosoma brucei [21] = experiment: Induction of apoptosis-like programmed cell death in Trypanosoma brucei bloodstream form assessed as increase in intracellular reactive oxygen species production at 5 uM after 24 hrs by FACS analysis; assay type: functional
Trypanosoma brucei [22] = experiment: Induction of apoptosis-like programmed cell death in Trypanosoma brucei bloodstream form assessed as loss of mitochondrial-membrane potential at 1 mM after 24 hrs by TMRE staining; assay type: functional; how it was run: as §5
Trypanosoma brucei [23] = experiment: Effect on morphological changes in Trypanosoma brucei bloodstream form assessed as increase in mitochondrion size at 3 mM after 24 hrs by transmission electron microscopy; assay type: functional, organism-based; how it was run: as §1
Trypanosoma brucei [24] = experiment: Trypanocidal activity against Trypanosoma brucei bloodstream form assessed as cell death at 1 mM after 40 mins by spectrophotometry; assay type: functional, organism-based
Trypanosoma brucei [25] = experiment: Effect on cell cycle of Trypanosoma brucei bloodstream form assessed as DNA content at 2 mM after 24 hrs using propidium iodide staining by FACS analysis; assay type: functional; how it was run: as §2
Trypanosoma brucei [26] = experiment: Effect on morphological changes in Trypanosoma brucei bloodstream form assessed as presence of atypical combination of number of nucleus at 5 mM after 20 hrs by scanning electron microscopy; assay type: functional, organism-based; how it was run: as §3
Trypanosoma brucei [27] = experiment: Induction of apoptosis-like programmed cell death in Trypanosoma brucei bloodstream form assessed as increase in intracellular reactive oxygen species production at 3 mM after 24 hrs by FACS analysis; assay type: functional; how it was run: as §4

O=C(CO)CO [DIHYDROXYACETONE]
Activity (Trypanosoma brucei [1]): Active | Activity (Trypanosoma brucei [2]): 4.5% | Activity (Trypanosoma brucei [3]): 9.7% | Activity (Trypanosoma brucei [4]): inactive | Activity (Trypanosoma brucei [5]): 100% | Activity (Trypanosoma brucei [6]): 5.9% | Activity (Trypanosoma brucei [7]): 23.2% | Activity (Trypanosoma brucei [8]): Active | Activity (Trypanosoma brucei [9]): Active | Activity (Trypanosoma brucei [10]): 10.6% | Activity (Trypanosoma brucei [11]): inactive | Activity (Trypanosoma brucei [12]): 26.8% | Activity (Trypanosoma brucei [13]): 50% | Activity (Trypanosoma brucei [14]): Active | Activity (Trypanosoma brucei [15]): 4% | Activity (Trypanosoma brucei [16]): Active | Activity (Trypanosoma brucei [17]): 8.3% | Activity (Trypanosoma brucei [18]): Active | Activity (Trypanosoma brucei [19]): Active | Activity (Trypanosoma brucei [20]): Active | Activity (Trypanosoma brucei [21]): 33.6% | Activity (Trypanosoma brucei [22]): 4.9% | Activity (Trypanosoma brucei [23]): Active | Activity (Trypanosoma brucei [24]): Active | Activity (Trypanosoma brucei [25]): 9% | Activity (Trypanosoma brucei [26]): inactive | Activity (Trypanosoma brucei [27]): 14.4%

Reference: ChEMBL document CHEMBL1137629, “Antiproliferative effect of dihydroxyacetone on Trypanosoma brucei bloodstream forms: cell cycle progression, subcellular alterations, and cell death” (Antimicrob Agents Chemother, 2007)
